According to ChEMBL document CHEMBL4130484, “Identification and optimization of novel 6-acylamino-2-aminoquinolines as potent Hsp90 C-terminal inhibitors” (Eur J Med Chem, 2017):
≈ marks a conversion by molar mass, not a printed value. Calls of active or inactive are those of the source. The calls are words filed in the database; no cut-off is given here.

Columns and labels:
[1] = tested on: MCF7; assay: Growth inhibition of human MCF7 cells at 50 uM incubated for 72 hrs by MTT assay; format: functional; conditions: MCF7, 72 h, read-out: GI
Procedure, shortened: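 MTT screen in MCF7 cells at a single concentration of 50 µM; growth inhibition rate recorded.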

[2] = biological target: T1, Heat shock protein HSP90 (Homo sapiens) (UniProt P07900+P08238); assay: Inhibition of HSP90 C-terminal in human MCF7 cells assessed as reduction in Akt protein expression at 5 to 20 uM incubated for 24 hrs by Western blot method; format: cell-based
Procedure, shortened: (§1)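 MCF7 cells incubated 24 h with various concentrations, then client protein levels read by Western blot. β-Actin served as loading control. AT13387 (1.0 µM), an N-terminal Hsp90 inhibitor, was the positive control.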

[3] = tested on: SK-BR-3; assay: Antiproliferative activity against human SKBR3 cells incubated for 72 hrs by MTT assay; format: functional, cell-based; conditions: SK-BR-3, 72 h
Procedure, shortened: (§2)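 MTT antiproliferation assay in MCF7 and SKBr3 breast cancer cells; IC50 determined.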

[4] = biological target: T1, Heat shock protein HSP90 (Homo sapiens); assay: Inhibition of HSP90 C-terminal in human MCF7 cells assessed as reduction in CDK6 protein expression at 5 to 20 uM incubated for 24 hrs by Western blot method; format: cell-based; procedure, shortened: as §1
[5] = biological target: T1, Heat shock protein HSP90 (Homo sapiens); assay: Inhibition of HSP90 C-terminal in human MCF7 cells assessed as reduction in ERK protein expression at 5 to 20 uM incubated for 24 hrs by Western blot method; format: cell-based; procedure, shortened: as §1
[6] = tested on: MCF7; assay: Antiproliferative activity against human MCF7 cells incubated for 72 hrs by MTT assay; format: functional, cell-based; conditions: MCF7, 72 h; procedure, shortened: as §2
[7] = Permeability coefficient of the compound at pH 7.4 by double-sink PAMPA; format: ADME; conditions: read-out: permeability
Procedure, shortened: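 Double-sink PAMPA at pH 7.4 on a PAMPA Explorer instrument; Pe reported as mean ± SD, n = 3.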

[8] = Intrinsic aqueous solubility of the compound; format: physicochemical
Procedure, shortened: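 Intrinsic aqueous solubility determined on a Gemini Profiler instrument.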

[9] = Distribution coefficient, log D of the compound at pH 7.4; format: physicochemical; conditions: octanol/water
Procedure, shortened: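 Log D at pH 7.4 measured on a PULSE platform.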

IC50 [3] [µM] | IC50 [6] [µM] | Structure (SMILES) | inhibition of growth at 50 µM [1] [%] | other results
– | – | O=C(NCCCN1CCOCC1)c1ccc(NC(=O)c2nnc(COc3ccccc3)s2)cc1 | 50.6 | –
8.09 | 8.41 | Cc1oc2ncn(CC(C)C)c(=O)c2c1C(=O)Nc1ccc(C(=O)NCCN2CCCC2)nc1 | 90.4 | inhibition [2]: inactive; inhibition [4]: inactive; inhibition [5]: inactive
– | – | O=C(Nc1nc(C(=O)NCCN2CCCCC2)cs1)c1ccc2c(c1)OCO2 | < 50 | –
2.69 | 1.7 | Cc1cc(NCCN2CCN(C)CC2)nc2ccc(NC(=O)c3ccc(Cl)c(Cl)c3)cc12 | – | Papp [7]: 7.71 ×10⁻⁶ cm/s; solubility [8]: 106 µg/mL (≈ 224 µM); logD [9]: 1.73
6.32 | 3 | Cc1cc(N2CCN(C)CC2)nc2ccc(NC(=O)c3ccc(Cl)c(Cl)c3)cc12 | – | –
1.98 | 5.23 | CCN1CCN(c2cc(C)c3cc(NC(=O)c4ccc(F)c(F)c4)ccc3n2)CC1 | – | –
38.1 | 32.6 | CCN1CCN(c2cc(C)c3cc(NC(=O)c4ccccc4F)ccc3n2)CC1 | – | –
3.71 | 1.42 | CCN(CC)CCNc1cc(C)c2cc(NC(=O)c3ccc(Cl)c(Cl)c3)ccc2n1 | – | Papp [7]: 28.1 ×10⁻⁶ cm/s; solubility [8]: 95.2 µg/mL (≈ 214 µM); logD [9]: 1.66
9.53 | 1.28 | Cc1cc(NCCN2CCCC2)nc2ccc(NC(=O)c3ccc(Cl)c(Cl)c3)cc12 | – | Papp [7]: 20.8 ×10⁻⁶ cm/s; solubility [8]: 84.5 µg/mL (≈ 191 µM); logD [9]: 1.72
15.1 | 12 | Cc1cc(N2CCOCC2)nc2ccc(NC(=O)c3ccc(Cl)c(Cl)c3)cc12 | – | –
– | – | CCn1c(C(=O)NCCN2CCOCC2)cc2cc(NC(=O)c3ccc(F)cc3)ccc21 | < 50 | –
3.02 | 1.53 | CCN1CCN(c2cc(C)c3cc(NC(=O)c4ccc(Cl)cc4)ccc3n2)CC1 | – | –
28.2 | 48.6 | CCNc1cc(C)c2cc(NC(=O)c3ccc(Cl)c(Cl)c3)ccc2n1 | – | –
6.35 | 2.52 | CNc1cc(C)c2cc(NC(=O)c3ccc(Cl)c(Cl)c3)ccc2n1 | – | –
– | – | COc1ccc(C(=O)Nc2ccc3nc(CN4CCN(C)CC4)n(C)c3c2)cc1OC | 50.8 | –
– | – | COc1ccc(-c2noc(C(=O)NCc3ccc(CN4CCOCC4)cc3)n2)cc1OC | < 50 | –
11.4 | 6.74 | CCN1CCN(c2cc(C)c3cc(NC(=O)c4ccc(C)cc4)ccc3n2)CC1 | – | –
– | – | CCN(CC)CCOC(=O)c1ccc(NC(=O)c2ccc(OC)cc2)cc1 | < 50 | –
12.6 | 4.61 | CCN1CCN(c2cc(C)c3cc(NC(=O)c4ccc5c(c4)OCO5)ccc3n2)CC1 | – | –
13.2 | 14.7 | CCN1CCN(c2cc(C)c3cc(NC(=O)c4ccc[nH]4)ccc3n2)CC1 | – | –
3.76 | 7.06 | CCN1CCN(c2cc(C)c3cc(NC(=O)c4ccc5ccccc5n4)ccc3n2)CC1 | – | –

IC50 [3] [µM] | IC50 [6] [µM] | Structure (SMILES) | inhibition of growth at 50 µM [1] [%] | other results
2.66 | 6.09 | CCN1CCN(c2cc(C)c3cc(NC(=O)c4cc(Cl)cc(Cl)c4)ccc3n2)CC1 | – | –
– | – | CCN1CCN(C(=O)CSCc2nnc(C(=O)Nc3ccc(OC)cc3)s2)CC1 | < 50 | –
> 50 | > 50 | CCN1CCN(c2cc(C)c3cc(NC(=O)c4ccccc4Cl)ccc3n2)CC1 | – | –
23.9 | 15.8 | CCc1ccccc1C(=O)Nc1ccc2nc(N3CCN(CC)CC3)cc(C)c2c1 | – | –
37.5 | 41.2 | CCN1CCN(c2cc(C)c3cc(NC(=O)c4ccco4)ccc3n2)CC1 | – | –
2.55 | 2.95 | CCN1CCN(c2cc(C)c3cc(NC(=O)c4cc5ccccc5[nH]4)ccc3n2)CC1 | – | –
2.71 | 3.65 | CCN1CCN(c2cc(C)c3cc(NC(=O)c4ccc(OC)c(OC)c4)ccc3n2)CC1 | – | –
42.5 | 31.1 | Cc1cc(N2CCCCC2)nc2ccc(NC(=O)c3ccc(Cl)c(Cl)c3)cc12 | – | –
41.2 | > 50 | CCN(CC)c1cc(C)c2cc(NC(=O)c3ccc(Cl)c(Cl)c3)ccc2n1 | – | –
9.85 | 3.06 | CCc1ccc(C(=O)Nc2ccc3nc(N4CCN(CC)CC4)cc(C)c3c2)cc1 | – | –
> 50 | > 50 | CCN1CCN(c2cc(C)c3cc(NC(=O)c4ccncc4)ccc3n2)CC1 | – | –
0.045 | 0.032 | CC(C)c1cc(C(=O)N2Cc3ccc(CN4CCN(C)CC4)cc3C2)c(O)cc1O [ONALESPIB] | – | –
17.8 | 3.82 | CCN1CCN(c2cc(C)c3cc(NC(=O)c4cccc(Cl)c4)ccc3n2)CC1 | – | –
3.33 | 4.86 | CCN1CCN(c2cc(C)c3cc(NC(=O)c4cccc(OC)c4)ccc3n2)CC1 | 96.9 | inhibition [2]: Active; inhibition [4]: Active; inhibition [5]: Active
9.16 | 5.23 | Cc1cc(NCCN2CCOCC2)nc2ccc(NC(=O)c3ccc(Cl)c(Cl)c3)cc12 | – | Papp [7]: 49.8 ×10⁻⁶ cm/s; solubility [8]: 76.2 µg/mL (≈ 166 µM); logD [9]: 2.64
39.2 | 27.5 | CCN1CCN(c2cc(C)c3cc(NC(=O)c4ccccc4Br)ccc3n2)CC1 | – | –
4.99 | 5.38 | CCN(CC)CCOC(=O)c1ccc(NC(=O)C2=CC3C(c4ccccc4F)=NN(C)C3S2)cc1 (centres undefined) | 99.6 | inhibition [2]: inactive; inhibition [4]: inactive; inhibition [5]: inactive
6.31 | 5.94 | CCN1CCN(c2cc(C)c3cc(NC(=O)c4ccc(Br)cc4)ccc3n2)CC1 | – | –
18.4 | 14.2 | CCN1CCN(c2cc(C)c3cc(NC(=O)c4ccccc4)ccc3n2)CC1 | – | –
19.8 | 4.03 | CCN1CCN(c2cc(C)c3cc(NC(=O)c4ccc(F)cc4)ccc3n2)CC1 | – | –
> 50 | 33.3 | Cc1cc(N(C)C)nc2ccc(NC(=O)c3ccc(Cl)c(Cl)c3)cc12 | – | –

IC50 [3] [µM] | IC50 [6] [µM] | Structure (SMILES) | inhibition of growth at 50 µM [1] [%] | other results
– | – | COc1cc(NC(=O)N2CCC(CC(=O)NCCN3CCCC3)CC2)cc(OC)c1OC | < 50 | –
– | – | COc1ccc(C(=O)Nc2ccc3nc(SCC(=O)N4CCCC4)sc3c2)cc1 | 62.5 | –
– | – | COc1ccc(C(=O)Nc2cnn(-c3ncc(N4CCSCC4)cn3)c2)cc1F | < 50 | –
13.7 | 7.8 | CCN1CCN(c2cc(C)c3cc(NC(=O)c4cccc(C)c4)ccc3n2)CC1 | – | –
6.67 | 2.55 | Cc1cc(NCCN(C)C)nc2ccc(NC(=O)c3ccc(Cl)c(Cl)c3)cc12 | – | Papp [7]: 3.13 ×10⁻⁶ cm/s; solubility [8]: 122 µg/mL (≈ 292 µM); logD [9]: 1.47
– | – | CCCOc1cccc(C(=O)NC(=S)Nc2ccc(N3CCCCC3)c(Cl)c2)c1 | < 50 | –
– | – | COc1ccc(C(=O)Nc2nc(CC(=O)N3CCN(c4ccccc4)CC3)cs2)cc1OC | < 50 | –
43.4 | 26.3 | Cc1cc(N2CCCC2)nc2ccc(NC(=O)c3ccc(Cl)c(Cl)c3)cc12 | – | –
– | – | CCN1CCN(CCCNC(=O)c2nc(-c3nn(-c4ccc(C)cc4)c(=O)n(C)c3=O)no2)CC1 | < 50 | –
– | – | COc1ccc(NC(=O)c2nnc(COCC(=O)NCCN(C)C)s2)cc1 | < 50 | –
– | – | CCN1CCN(Cc2nc3ccc(NC(=O)c4ccc(OC)cc4)cc3n2C(C)C)CC1 | 55 | –
13.3 | 11.6 | CCN1CCN(c2cc(C)c3cc(NC(=O)c4cccc(Br)c4)ccc3n2)CC1 | – | –
10.6 | 26.6 | CCN1CCN(c2cc(C)c3cc(NC(=O)c4cccnc4)ccc3n2)CC1 | – | –
29.2 | 10.9 | CCN1CCN(c2cc(C)c3cc(NC(=O)c4ccccc4C)ccc3n2)CC1 | – | –
24.9 | 8.92 | CCN1CCN(c2cc(C)c3cc(NC(=O)c4cccc(F)c4)ccc3n2)CC1 | – | –
2.16 | 1.38 | CCN1CCN(c2cc(C)c3cc(NC(=O)c4ccc(Cl)c(Cl)c4)ccc3n2)CC1 | – | Papp [7]: 25.9 ×10⁻⁶ cm/s; solubility [8]: 11.3 µg/mL (≈ 25.5 µM); logD [9]: 3.67
6.68 | 1.71 | Cc1cc(N2CCN(C(C)C)CC2)nc2ccc(NC(=O)c3ccc(Cl)c(Cl)c3)cc12 | – | –
9 | 7.69 | CCN1CCN(c2cc(C)c3cc(NC(=O)c4ccc(OC)cc4)ccc3n2)CC1 | – | –
15.7 | 13.2 | CCN1CCN(c2cc(C)c3cc(NC(=O)c4ccccc4OC)ccc3n2)CC1 | – | –
– | – | COCc1nnc(C(=O)Nc2ccc(C(=O)NCCCN3CCCCC3)cc2)s1 | < 50 | –
– | – | O=C(Nc1nc(C(=O)NCCCN2CCCC2=O)cs1)c1ccc2c(c1)OCO2 | < 50 | –
